Experimental data taken from ChEMBL document CHEMBL4190234, “Design, synthesis and anticancer activity of new monastrol analogues bearing 1,3,4-oxadiazole moiety” (Eur J Med Chem, 2017).

Legend:
Type in all cases: functional
SW-620 = experiment: Growth inhibition of human SW620 cells at 10 uM incubated for 48 hrs by sulforhodamine B assay relative to control; conditions: SW-620, 48 h, read-out: GI
In short: (§1)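 NCI single-dose screen: cells grown in RPMI 1640 with 5% FBS and 2 mM L-glutamine, plated at 5,000–40,000 cells/well and preincubated 24 h at 37 °C, 5% CO2. Compounds taken from DMSO stock and tested at final 10 µM for 48 h. Cells fixed with TCA, stained with 0.4% SRB, absorbance read at 515 nm. Percentage growth calculated against untreated controls; controls held DMSO at the same dilution.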

MCF7 = experiment: Growth inhibition of human MCF7 cells at 10 uM incubated for 48 hrs by sulforhodamine B assay relative to control; conditions: MCF7, 48 h, read-out: GI
In short: (§2)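 Single-dose screen at 10 μM final: cells in RPMI 1640, 5% FBS, 2 mM L-glutamine, plated 5,000–40,000/well, preincubated 24 h at 37°C, 5% CO2; drug 48 h; adherent cells fixed with 10% TCA, suspension cells with 16% TCA; SRB stain, absorbance 515 nm; percentage growth versus untreated control, with time-zero plates.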

SN12C = experiment: Growth inhibition of human SN12C cells at 10 uM incubated for 48 hrs by sulforhodamine B assay relative to control; conditions: read-out: GI; in short: as §1
MDA-MB-231 = experiment: Growth inhibition of human MDA-MB-231 cells at 10 uM incubated for 48 hrs by sulforhodamine B assay relative to control; conditions: MDA-MB-231, 48 h, read-out: GI; in short: as §2
PC-3 = experiment: Growth inhibition of human PC3 cells at 10 uM incubated for 48 hrs by sulforhodamine B assay relative to control; conditions: PC-3, 48 h, read-out: GI; in short: as §2
OVCAR-5 = experiment: Growth inhibition of human OVCAR5 cells at 10 uM incubated for 48 hrs by sulforhodamine B assay relative to control; conditions: OVCAR-5, 48 h, read-out: GI; in short: as §2
SF-295 = experiment: Growth inhibition of human SF295 cells at 10 uM incubated for 48 hrs by sulforhodamine B assay relative to control; conditions: SF-295, 48 h, read-out: GI; in short: as §1
SF-268 = experiment: Growth inhibition of human SF268 cells at 10 uM incubated for 48 hrs by sulforhodamine B assay relative to control; conditions: SF-268, 48 h, read-out: GI; in short: as §1
RXF 393 = experiment: Growth inhibition of human RXF393 cells at 10 uM incubated for 48 hrs by sulforhodamine B assay relative to control; conditions: RXF 393, 48 h, read-out: GI; in short: as §2
NCI-H23 = experiment: Growth inhibition of human NCI-H23 cells at 10 uM incubated for 48 hrs by sulforhodamine B assay relative to control; conditions: NCI-H23, 48 h, read-out: GI; in short: as §2
SK-MEL-28 = experiment: Growth inhibition of human SK-MEL-28 cells at 10 uM incubated for 48 hrs by sulforhodamine B assay relative to control; conditions: SK-MEL-28, 48 h, read-out: GI; in short: as §1
HOP-62 = experiment: Growth inhibition of human HOP62 cells at 10 uM incubated for 48 hrs by sulforhodamine B assay relative to control; conditions: HOP-62, 48 h, read-out: GI; in short: as §2
HCC 2998 = experiment: Growth inhibition of human HCC2998 cells at 10 uM incubated for 48 hrs by sulforhodamine B assay relative to control; conditions: HCC 2998, 48 h, read-out: GI; in short: as §2
Malme-3M = experiment: Growth inhibition of human MALME-3M cells at 10 uM incubated for 48 hrs by sulforhodamine B assay relative to control; conditions: read-out: GI; in short: as §2
M14 = experiment: Growth inhibition of human M14 cells at 10 uM incubated for 48 hrs by sulforhodamine B assay relative to control; conditions: M14, 48 h, read-out: GI; in short: as §2
SK-MEL-5 = experiment: Growth inhibition of human SK-MEL-5 cells at 10 uM incubated for 48 hrs by sulforhodamine B assay relative to control; conditions: SK-MEL-5, 48 h, read-out: GI; in short: as §1
SK-OV-3 = experiment: Growth inhibition of human SKOV3 cells at 10 uM incubated for 48 hrs by sulforhodamine B assay relative to control; conditions: SK-OV-3, 48 h, read-out: GI; in short: as §1
OVCAR-4 = experiment: Growth inhibition of human OVCAR4 cells at 10 uM incubated for 48 hrs by sulforhodamine B assay relative to control; conditions: OVCAR-4, 48 h, read-out: GI; in short: as §2
UACC-62 = experiment: Growth inhibition of human UACC62 cells at 10 uM incubated for 48 hrs by sulforhodamine B assay relative to control; conditions: UACC-62, 48 h, read-out: GI; in short: as §1
A498 = experiment: Growth inhibition of human A498 cells at 10 uM incubated for 48 hrs by sulforhodamine B assay relative to control; conditions: A498, 48 h, read-out: GI; in short: as §2
K562 = experiment: Growth inhibition of human K562 cells at 10 uM incubated for 48 hrs by sulforhodamine B assay relative to control; conditions: K562, 48 h, read-out: GI; in short: as §2
OVCAR-3 = experiment: Growth inhibition of human OVCAR3 cells at 10 uM incubated for 48 hrs by sulforhodamine B assay relative to control; conditions: OVCAR-3, 48 h, read-out: GI; in short: as §2
T47D = experiment: Growth inhibition of human T47D cells at 10 uM incubated for 48 hrs by sulforhodamine B assay relative to control; conditions: read-out: GI; in short: as §1
BT-549 = experiment: Growth inhibition of human BT549 cells at 10 uM incubated for 48 hrs by sulforhodamine B assay relative to control; conditions: BT-549, 48 h, read-out: GI; in short: as §2
NCI-H322M = experiment: Growth inhibition of human NCI-H322M cells at 10 uM incubated for 48 hrs by sulforhodamine B assay relative to control; conditions: read-out: GI; in short: as §2
NCI-H226 = experiment: Growth inhibition of human NCI-H226 cells at 10 uM incubated for 48 hrs by sulforhodamine B assay relative to control; conditions: NCI-H226, 48 h, read-out: GI; in short: as §2
NCI-H460 = experiment: Growth inhibition of human NCI-H460 cells at 10 uM incubated for 48 hrs by sulforhodamine B assay relative to control; conditions: NCI-H460, 48 h, read-out: GI; in short: as §2
KM12 = experiment: Growth inhibition of human KM12 cells at 10 uM incubated for 48 hrs by sulforhodamine B assay relative to control; conditions: KM12, 48 h, read-out: GI; in short: as §2
COLO 205 = experiment: Growth inhibition of human COLO205 cells at 10 uM incubated for 48 hrs by sulforhodamine B assay relative to control; conditions: COLO 205, 48 h, read-out: GI; in short: as §2
EKVX = experiment: Growth inhibition of human EKVX cells at 10 uM incubated for 48 hrs by sulforhodamine B assay relative to control; conditions: read-out: GI; in short: as §2
U-251 = experiment: Growth inhibition of human U251 cells at 10 uM incubated for 48 hrs by sulforhodamine B assay relative to control; conditions: U-251, 48 h, read-out: GI; in short: as §1
HOP-92 = experiment: Growth inhibition of human HOP92 cells at 10 uM incubated for 48 hrs by sulforhodamine B assay relative to control; conditions: HOP-92, 48 h, read-out: GI; in short: as §2

CCOC(=O)C1=C(C)NC(SCc2nnc(-c3ccc(Cl)cc3)o2)=NC1c1ccc(Br)cc1 (stereo unspecified)
inhibition of growth at 10 µM (SW-620): < 10% | inhibition of growth at 10 µM (MCF7): 55.2% | inhibition of growth at 10 µM (SN12C): < 10% | inhibition of growth at 10 µM (MDA-MB-231): 40.2% | inhibition of growth at 10 µM (PC-3): 51.2% | inhibition of growth at 10 µM (OVCAR-5): < 10% | inhibition of growth at 10 µM (SF-295): 26.4% | inhibition of growth at 10 µM (SF-268): 13.3% | inhibition of growth at 10 µM (RXF 393): 25% | inhibition of growth at 10 µM (NCI-H23): 24.3% | inhibition of growth at 10 µM (SK-MEL-28): 18.7% | inhibition of growth at 10 µM (HOP-62): 13.1% | inhibition of growth at 10 µM (HCC 2998): < 10% | inhibition of growth at 10 µM (Malme-3M): 16.9% | inhibition of growth at 10 µM (M14): 26% | inhibition of growth at 10 µM (SK-MEL-5): 48.6% | inhibition of growth at 10 µM (SK-OV-3): 18% | inhibition of growth at 10 µM (OVCAR-4): 30.4% | inhibition of growth at 10 µM (UACC-62): 44.7% | inhibition of growth at 10 µM (A498): 26.8% | inhibition of growth at 10 µM (K562): 39.3% | inhibition of growth at 10 µM (OVCAR-3): 22.5% | inhibition of growth at 10 µM (T47D): 52% | inhibition of growth at 10 µM (BT-549): 20.2% | inhibition of growth at 10 µM (NCI-H322M): 13.6% | inhibition of growth at 10 µM (NCI-H226): 21.1% | inhibition of growth at 10 µM (NCI-H460): 19.6% | inhibition of growth at 10 µM (KM12): 24% | inhibition of growth at 10 µM (COLO 205): 22.4% | inhibition of growth at 10 µM (EKVX): 28.7% | inhibition of growth at 10 µM (U-251): 34.3% | inhibition of growth at 10 µM (HOP-92): 42.2%

CCOC(=O)C1=C(C)NC(SCc2nnc(-c3ccc(OC)cc3)o2)=NC1c1ccc(F)cc1 (stereo unspecified)
inhibition of growth at 10 µM (SW-620): < 10% | inhibition of growth at 10 µM (MCF7): < 10% | inhibition of growth at 10 µM (SN12C): < 10% | inhibition of growth at 10 µM (MDA-MB-231): < 10% | inhibition of growth at 10 µM (PC-3): 12.5% | inhibition of growth at 10 µM (OVCAR-5): < 10% | inhibition of growth at 10 µM (SF-295): < 10% | inhibition of growth at 10 µM (SF-268): < 10% | inhibition of growth at 10 µM (RXF 393): 14.5% | inhibition of growth at 10 µM (NCI-H23): < 10% | inhibition of growth at 10 µM (SK-MEL-28): < 10% | inhibition of growth at 10 µM (HOP-62): 12% | inhibition of growth at 10 µM (HCC 2998): < 10% | inhibition of growth at 10 µM (Malme-3M): < 10% | inhibition of growth at 10 µM (M14): < 10% | inhibition of growth at 10 µM (SK-MEL-5): < 10% | inhibition of growth at 10 µM (SK-OV-3): 14.2% | inhibition of growth at 10 µM (OVCAR-4): < 10% | inhibition of growth at 10 µM (UACC-62): < 10% | inhibition of growth at 10 µM (A498): < 10% | inhibition of growth at 10 µM (K562): < 10% | inhibition of growth at 10 µM (OVCAR-3): < 10% | inhibition of growth at 10 µM (T47D): 33.3% | inhibition of growth at 10 µM (BT-549): < 10% | inhibition of growth at 10 µM (NCI-H322M): < 10% | inhibition of growth at 10 µM (NCI-H226): 10.4% | inhibition of growth at 10 µM (NCI-H460): < 10% | inhibition of growth at 10 µM (KM12): < 10% | inhibition of growth at 10 µM (COLO 205): < 10% | inhibition of growth at 10 µM (EKVX): < 10% | inhibition of growth at 10 µM (U-251): < 10% | inhibition of growth at 10 µM (HOP-92): 21.4%

CCOC(=O)C1=C(C)NC(SCc2nnc(-c3ccc(Cl)cc3)o2)=NC1c1ccc(Cl)cc1 (stereo unspecified)
inhibition of growth at 10 µM (SW-620): 14.1% | inhibition of growth at 10 µM (MCF7): 51% | inhibition of growth at 10 µM (SN12C): < 10% | inhibition of growth at 10 µM (MDA-MB-231): 37.3% | inhibition of growth at 10 µM (PC-3): 51.2% | inhibition of growth at 10 µM (OVCAR-5): 10.4% | inhibition of growth at 10 µM (SF-295): 25.9% | inhibition of growth at 10 µM (SF-268): 14% | inhibition of growth at 10 µM (RXF 393): 32.3% | inhibition of growth at 10 µM (NCI-H23): 21.2% | inhibition of growth at 10 µM (SK-MEL-28): 20.2% | inhibition of growth at 10 µM (HOP-62): < 10% | inhibition of growth at 10 µM (HCC 2998): 20.1% | inhibition of growth at 10 µM (Malme-3M): 18.3% | inhibition of growth at 10 µM (M14): 30.7% | inhibition of growth at 10 µM (SK-MEL-5): 59.1% | inhibition of growth at 10 µM (SK-OV-3): 17.4% | inhibition of growth at 10 µM (OVCAR-4): 30% | inhibition of growth at 10 µM (UACC-62): 50.1% | inhibition of growth at 10 µM (A498): 19.3% | inhibition of growth at 10 µM (K562): 44.2% | inhibition of growth at 10 µM (OVCAR-3): 29.2% | inhibition of growth at 10 µM (T47D): 50.1% | inhibition of growth at 10 µM (BT-549): 24.7% | inhibition of growth at 10 µM (NCI-H322M): 17.7% | inhibition of growth at 10 µM (NCI-H226): 30.1% | inhibition of growth at 10 µM (NCI-H460): 21.1% | inhibition of growth at 10 µM (KM12): 30.3% | inhibition of growth at 10 µM (COLO 205): 20.4% | inhibition of growth at 10 µM (EKVX): 19.9% | inhibition of growth at 10 µM (U-251): 26.1% | inhibition of growth at 10 µM (HOP-92): 35.9%
